Assay results published in ChEMBL document CHEMBL1137764, “Design, synthesis, antibacterial activity and physicochemical parameters of novel N-4-piperazinyl derivatives of norfloxacin” (Bioorg Med Chem, 2009).
Converted amounts (≈) assume the structure as drawn.

How the values were obtained:
Klebsiella pneumoniae [1] = experiment: Antimicrobial activity against Klebsiella pneumoniae after 24 hrs by agar diffusion technique; type: functional; details: for MIC: Klebsiella pneumoniae, 24 h
Outline: (§1)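 Agar cup diffusion on Mueller-Hinton agar seeded from 10⁶ CFU/mL suspensions, with 10 mm cups in a 3–4 mm layer. Compounds were in DMF (10 mg/mL stock) at several concentrations. Plates were incubated at 37 °C and zones measured after 24 h. MIC was taken as the intercept of the plot of log concentration against inhibition zone diameter.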

Escherichia coli [2] = experiment: Antimicrobial activity against Escherichia coli at 512 ug/ml after 24 hrs by agar diffusion technique; type: functional; details: read-out: DIZ
Outline: (§2)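 Strains came from a university microbiology department. Inocula were 10⁶ CFU/mL. Mueller-Hinton agar was seeded with culture, poured 3–4 mm thick, and 10 mm cups were bored. Compounds were dissolved in DMF (10 mg/mL stock), diluted, and the solution was placed in the cups. Plates were incubated at 37 °C overnight. Inhibition zone diameter (mm) was read at 24 h.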

Klebsiella pneumoniae [3] = experiment: Antimicrobial activity against Klebsiella pneumoniae at 128 ug/ml after 24 hrs by agar diffusion technique; type: functional; details: read-out: DIZ; outline: as §2
Escherichia coli [4] = experiment: Antimicrobial activity against Escherichia coli at 16 ug/ml after 24 hrs by agar diffusion technique; type: functional; details: read-out: DIZ; outline: as §2
Klebsiella pneumoniae [5] = experiment: Antimicrobial activity against Klebsiella pneumoniae at 64 ug/ml after 24 hrs by agar diffusion technique; type: functional; details: read-out: DIZ; outline: as §2
Staphylococcus aureus [6] = experiment: Antimicrobial activity against Staphylococcus aureus after 24 hrs by agar diffusion technique; type: functional; details: for MIC: Staphylococcus aureus, 24 h; outline: as §1
Pseudomonas aeruginosa [7] = experiment: Antimicrobial activity against Pseudomonas aeruginosa at 4 ug/ml after 24 hrs by agar diffusion technique; type: functional; details: read-out: DIZ; outline: as §2
Pseudomonas aeruginosa [8] = experiment: Antimicrobial activity against Pseudomonas aeruginosa after 24 hrs by agar diffusion technique; type: functional; details: for MIC: Pseudomonas aeruginosa, 24 h; outline: as §1
Staphylococcus aureus [9] = experiment: Antimicrobial activity against Staphylococcus aureus at 128 ug/ml after 24 hrs by agar diffusion technique; type: functional; details: read-out: DIZ; outline: as §2
Escherichia coli [10] = experiment: Antimicrobial activity against Escherichia coli after 24 hrs by agar diffusion technique; type: functional; details: for MIC: Escherichia coli, 24 h; outline: as §1
Klebsiella pneumoniae [11] = experiment: Antimicrobial activity against Klebsiella pneumoniae at 512 ug/ml after 24 hrs by agar diffusion technique; type: functional; details: read-out: DIZ; outline: as §2
Escherichia coli [12] = experiment: Antimicrobial activity against Escherichia coli at 64 ug/ml after 24 hrs by agar diffusion technique; type: functional; details: read-out: DIZ; outline: as §2
Klebsiella pneumoniae [13] = experiment: Antimicrobial activity against Klebsiella pneumoniae at 4 ug/ml after 24 hrs by agar diffusion technique; type: functional; details: read-out: DIZ; outline: as §2
Pseudomonas aeruginosa [14] = experiment: Antimicrobial activity against Pseudomonas aeruginosa at 64 ug/ml after 24 hrs by agar diffusion technique; type: functional; details: read-out: DIZ; outline: as §2
Klebsiella pneumoniae [15] = experiment: Antimicrobial activity against Klebsiella pneumoniae at 16 ug/ml after 24 hrs by agar diffusion technique; type: functional; details: read-out: DIZ; outline: as §2
Staphylococcus aureus [16] = experiment: Antimicrobial activity against Staphylococcus aureus at 16 ug/ml after 24 hrs by agar diffusion technique; type: functional; details: read-out: DIZ; outline: as §2
Staphylococcus aureus [17] = experiment: Antimicrobial activity against Staphylococcus aureus at 512 ug/ml after 24 hrs by agar diffusion technique; type: functional; details: read-out: DIZ; outline: as §2
Pseudomonas aeruginosa [18] = experiment: Antimicrobial activity against Pseudomonas aeruginosa at 512 ug/ml after 24 hrs by agar diffusion technique; type: functional; details: read-out: DIZ; outline: as §2
Pseudomonas aeruginosa [19] = experiment: Antimicrobial activity against Pseudomonas aeruginosa at 16 ug/ml after 24 hrs by agar diffusion technique; type: functional; details: read-out: DIZ; outline: as §2
Escherichia coli [20] = experiment: Antimicrobial activity against Escherichia coli at 4 ug/ml after 24 hrs by agar diffusion technique; type: functional; details: read-out: DIZ; outline: as §2
Staphylococcus aureus [21] = experiment: Antimicrobial activity against Staphylococcus aureus at 4 ug/ml after 24 hrs by agar diffusion technique; type: functional; details: read-out: DIZ; outline: as §2
Pseudomonas aeruginosa [22] = experiment: Antimicrobial activity against Pseudomonas aeruginosa at 128 ug/ml after 24 hrs by agar diffusion technique; type: functional; details: read-out: DIZ; outline: as §2
Escherichia coli [23] = experiment: Antimicrobial activity against Escherichia coli at 128 ug/ml after 24 hrs by agar diffusion technique; type: functional; details: read-out: DIZ; outline: as §2
Staphylococcus aureus [24] = experiment: Antimicrobial activity against Staphylococcus aureus at 64 ug/ml after 24 hrs by agar diffusion technique; type: functional; details: read-out: DIZ; outline: as §2
[25] = Octanol-phosphate buffer partition coefficient, log D at pH 7.4 by spectrophotometry; type: physicochemical
Outline: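 Shake-flask method. A 0.2 mg/mL stock was diluted into pH 7.4 phosphate buffer and mixed with an equal volume of n-octanol, phases mutually presaturated and protected from light. Samples were vortexed 3 min, then shaken 5 h at 25 °C. Both phases were assayed by UV at 270–280 nm. D is the molar concentration ratio, octanol to aqueous.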

| SMILES | logMIC (Klebsiella pneumoniae [1]) | MIC (Klebsiella pneumoniae [1]) [µg/mL] | zone of inhibition at 512 µg/mL (Escherichia coli [2]) [mm] | zone of inhibition at 128 µg/mL (Klebsiella pneumoniae [3]) [mm] | zone of inhibition at 16 µg/mL (Escherichia coli [4]) [mm] | zone of inhibition at 64 µg/mL (Klebsiella pneumoniae [5]) [mm] | logMIC (Staphylococcus aureus [6]) | MIC (Staphylococcus aureus [6]) [µg/mL] | zone of inhibition at 4 µg/mL (Pseudomonas aeruginosa [7]) [mm] | logMIC (Pseudomonas aeruginosa [8]) | MIC (Pseudomonas aeruginosa [8]) [µg/mL] | zone of inhibition at 128 µg/mL (Staphylococcus aureus [9]) [mm] | logMIC (Escherichia coli [10]) | MIC (Escherichia coli [10]) [µg/mL] | zone of inhibition at 512 µg/mL (Klebsiella pneumoniae [11]) [mm] | zone of inhibition at 64 µg/mL (Escherichia coli [12]) [mm] | zone of inhibition at 4 µg/mL (Klebsiella pneumoniae [13]) [mm] | zone of inhibition at 64 µg/mL (Pseudomonas aeruginosa [14]) [mm] | zone of inhibition at 16 µg/mL (Klebsiella pneumoniae [15]) [mm] | zone of inhibition at 16 µg/mL (Staphylococcus aureus [16]) [mm] | further results |
| --- | --- | --- | --- | --- | --- | --- | --- | --- | --- | --- | --- | --- | --- | --- | --- | --- | --- | --- | --- | --- | --- |
| CCn1cc(C(=O)O)c(=O)c2cc(F)c(N3CCN(CN4C(=O)CCC4=O)CC3)cc21 | 2.11 | 128 (≈ 297 µM) | 5 | 22 | 0 | 20 | 0.6 | 4 (≈ 9.29 µM) | 0 | 0.7 | 5 (≈ 11.6 µM) | 13 | 0 | < 1 | 31 | 0 | 8 | 13 | 15 | 4 | zone of inhibition at 512 µg/mL (Staphylococcus aureus [17]): 22 mm; zone of inhibition at 512 µg/mL (Pseudomonas aeruginosa [18]): 27 mm; zone of inhibition at 16 µg/mL (Pseudomonas aeruginosa [19]): 9 mm; zone of inhibition at 4 µg/mL (Escherichia coli [20]): 0 mm; zone of inhibition at 4 µg/mL (Staphylococcus aureus [21]): 0 mm; zone of inhibition at 128 µg/mL (Pseudomonas aeruginosa [22]): 15 mm; zone of inhibition at 128 µg/mL (Escherichia coli [23]): 0 mm; zone of inhibition at 64 µg/mL (Staphylococcus aureus [24]): 12 mm; logD [25]: -0.8 |
| CCn1cc(C(=O)O)c(=O)c2cc(F)c(N3CCN(CN4N=C(C)CC4=O)CC3)cc21 | 0.9 | 8 (≈ 18.6 µM) | 10 | 6 | 8 | 3 | 1 | 10 (≈ 23.3 µM) | 0 | 0.95 | 9 (≈ 21 µM) | 3 | 0 | < 1 | 11 | 10 | 0 | 3 | 2 | 0 | zone of inhibition at 512 µg/mL (Staphylococcus aureus [17]): 3 mm; zone of inhibition at 512 µg/mL (Pseudomonas aeruginosa [18]): 18 mm; zone of inhibition at 16 µg/mL (Pseudomonas aeruginosa [19]): 3 mm; zone of inhibition at 4 µg/mL (Escherichia coli [20]): 8 mm; zone of inhibition at 4 µg/mL (Staphylococcus aureus [21]): 0 mm; zone of inhibition at 128 µg/mL (Pseudomonas aeruginosa [22]): 7 mm; zone of inhibition at 128 µg/mL (Escherichia coli [23]): 10 mm; zone of inhibition at 64 µg/mL (Staphylococcus aureus [24]): 7 mm; logD [25]: -0.85 |
| CCn1cc(C(=O)O)c(=O)c2cc(F)c(N3CC[N+](CCO)(CCO)CC3)cc21.[Br-] | 1 | 10 | 12 | 5 | 4 | 4 | 2.11 | 128 | 0 | 2.71 | > 512 | 0 | 0.6 | 4 | 11 | 7 | 0 | 0 | 0 | 0 | zone of inhibition at 512 µg/mL (Staphylococcus aureus [17]): 14 mm; zone of inhibition at 512 µg/mL (Pseudomonas aeruginosa [18]): 0 mm; zone of inhibition at 16 µg/mL (Pseudomonas aeruginosa [19]): 0 mm; zone of inhibition at 4 µg/mL (Escherichia coli [20]): 0 mm; zone of inhibition at 4 µg/mL (Staphylococcus aureus [21]): 0 mm; zone of inhibition at 128 µg/mL (Pseudomonas aeruginosa [22]): 0 mm; zone of inhibition at 128 µg/mL (Escherichia coli [23]): 9 mm; zone of inhibition at 64 µg/mL (Staphylococcus aureus [24]): 0 mm; logD [25]: 0.158 |
| CCn1cc(C(=O)O)c(=O)c2cc(F)c(N3CCNCC3)cc21 [NORFLOXACIN] | 0 | 8 (≈ 25.1 µM) | 19 | 8 | 0 | 5 | 1.81 | 64 (≈ 200 µM) | 0 | 0.95 | 9 (≈ 28.2 µM) | 3 | 1.45 | 14 (≈ 43.8 µM) | 12 | 4 | 0 | 5 | 0 | 0 | zone of inhibition at 512 µg/mL (Staphylococcus aureus [17]): 20 mm; zone of inhibition at 512 µg/mL (Pseudomonas aeruginosa [18]): 20 mm; zone of inhibition at 16 µg/mL (Pseudomonas aeruginosa [19]): 2 mm; zone of inhibition at 4 µg/mL (Escherichia coli [20]): 0 mm; zone of inhibition at 4 µg/mL (Staphylococcus aureus [21]): 0 mm; zone of inhibition at 128 µg/mL (Pseudomonas aeruginosa [22]): 15 mm; zone of inhibition at 128 µg/mL (Escherichia coli [23]): 6 mm; zone of inhibition at 64 µg/mL (Staphylococcus aureus [24]): 0 mm; logD [25]: -0.41 |
